# ChEMBL document CHEMBL1287707, “Virtual screening against nuclear factor κB (NF-κB) of a focus library: Identification of bioactive furocoumarin derivatives inhibiting NF-κB dependent biological functions involved in cystic fibrosis” (Bioorg Med Chem, 2010)
# Active and inactive are the calls of the source. No cut-off for these calls is given here.
# Target: T1, Nuclear factor NF-kappa-B p105 subunit (Homo sapiens, UniProt P19838)
# T1 sequence (P19838 whole entry): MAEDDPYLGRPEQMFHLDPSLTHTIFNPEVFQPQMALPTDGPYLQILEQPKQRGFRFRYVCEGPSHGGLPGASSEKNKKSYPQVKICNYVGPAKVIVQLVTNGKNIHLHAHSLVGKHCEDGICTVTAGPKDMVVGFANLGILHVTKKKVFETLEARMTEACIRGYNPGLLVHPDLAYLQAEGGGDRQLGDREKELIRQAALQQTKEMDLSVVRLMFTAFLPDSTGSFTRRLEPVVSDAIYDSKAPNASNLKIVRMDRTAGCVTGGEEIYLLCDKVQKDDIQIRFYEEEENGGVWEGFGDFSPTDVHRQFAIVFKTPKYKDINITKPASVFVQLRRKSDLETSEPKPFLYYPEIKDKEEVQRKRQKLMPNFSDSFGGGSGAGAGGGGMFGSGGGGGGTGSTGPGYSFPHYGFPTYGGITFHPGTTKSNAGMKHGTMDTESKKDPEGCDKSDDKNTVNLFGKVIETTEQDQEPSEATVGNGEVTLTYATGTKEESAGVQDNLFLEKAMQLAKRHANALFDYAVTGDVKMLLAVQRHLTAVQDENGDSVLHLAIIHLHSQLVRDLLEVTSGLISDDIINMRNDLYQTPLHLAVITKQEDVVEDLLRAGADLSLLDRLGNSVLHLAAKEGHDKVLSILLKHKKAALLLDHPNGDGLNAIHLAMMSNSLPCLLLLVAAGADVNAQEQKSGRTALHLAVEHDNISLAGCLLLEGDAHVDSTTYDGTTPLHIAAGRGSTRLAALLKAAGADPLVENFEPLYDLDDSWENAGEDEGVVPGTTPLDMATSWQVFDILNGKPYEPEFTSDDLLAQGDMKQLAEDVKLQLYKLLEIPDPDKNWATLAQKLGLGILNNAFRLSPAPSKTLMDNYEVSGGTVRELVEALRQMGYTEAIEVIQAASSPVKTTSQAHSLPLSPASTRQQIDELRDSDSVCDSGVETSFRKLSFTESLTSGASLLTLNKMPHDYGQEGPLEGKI
# Assay: Inhibition of NF-KB p50 subunit/DNA interaction after 20 mins by EMSA
# Method in brief: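 Recombinant human NF-κB p50 (10 ng) was preincubated 20 min at room temperature with varied compound concentrations in buffer TF with 5% glycerol and 1 mM DTT. 0.25 ng 32P-labelled double-stranded NF-κB site oligo was added for a further 20 min. Complexes were resolved on 6% PAGE in 0.25X TBE and detected by autoradiography. IC50 is the concentration giving 50% inhibition of binding.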
row,Structure (SMILES),IC50 [µM]
1,O=c1cc(-c2ccccc2)c2cc3c(-c4ccc5c(c4)OCO5)coc3cc2o1,20
2,COCCNc1oc2c(c1-c1cc(OC)c(OC)c(OC)c1)c(=O)oc1c(C)cccc12,40
3,O=C(O)c1ccc(COc2cc(O)cc3oc(=O)c4c(c23)CCC4)cc1,5000
4,COc1ccc(C(=O)c2oc3ccc4c(C)cc(=O)oc4c3c2-c2ccccc2)cc1,60
5,O=c1ccc2ccc3occc3c2o1 [ANGELICIN],2500
6,O=c1c(Br)cc2c(-c3ccccc3S(=O)(=O)O)c3cc(Br)c(O)c(O)c3oc-2c1O [BROMOPYROGALLOL RED],30
7,Cc1cc(=O)oc2cc(O)ccc12 [HYMECROMONE],200
8,O=C(O)/C=C/c1ccccc1O [O-COUMARIC ACID],50
9,O=c1ccc2cc3ccoc3cc2o1 [PSORALEN],3000
10,O=c1ccc2c(-c3ccccc3S(=O)(=O)O)c3ccc(O)c(O)c3oc-2c1O [PYROGALLOL RED],10

# Test system: IB3-1
# Assay: Antiinflammatory activity in Pseudomonas aeruginosa PAO1 infected human IB3-1 cells assessed as inhibition of IL8 gene expression at 10 uM after 4 hrs by RT-PCR analysis
# Type: functional, cell-based
# Method in brief: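 IB3-1 CF bronchial cells (ΔF508/W1282X) were grown in LHC-8 with 5% FBS, seeded at 200,000 cells/cm2, and serum-starved 18 h. Cells were then preincubated overnight with compound at 10 µM and infected with PAO1 at 30–100 CFU/cell for 4 h at 37 °C. Total RNA was reverse-transcribed and IL-8 mRNA quantified by RT-qPCR.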
row,Structure (SMILES),Activity
1,COCCNc1oc2c(c1-c1cc(OC)c(OC)c(OC)c1)c(=O)oc1c(C)cccc12,Active
2,COc1ccc(C(=O)c2oc3ccc4c(C)cc(=O)oc4c3c2-c2ccccc2)cc1,Active
